Laboratory results as given in ChEMBL document CHEMBL1821616, “New insights into the structural requirements for pro-apoptotic agents based on 2,4-diaminoquinazoline, 2,4-diaminopyrido[2,3-d]pyrimidine and 2,4-diaminopyrimidine derivatives” (Eur J Med Chem, 2011).
pIC50: −log10 of the molar value. Activity calls are given as the source filed them. The calls are words filed in the database; no cut-off is given here.

Legend:
[1] = Cytotoxicity against human CRL11233 cells assessed as cell survival at 20 to 100 uM after 72 hrs by neutral red dye assay; type: cell-based; conditions: read-out: Survival
Method in brief: (§1)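 The non-tumoral lines were grown with 10% FBS plus penicillin/streptomycin, as monolayers at 37 °C in 5% CO2: CRL-8799 in MEG medium and CRL-11233 in BEGM. Compounds in DMSO (≤0.5% v/v final) were applied for 72 h. Survival was read by neutral red uptake against 0.5% DMSO solvent-treated controls, as the mean of triplicates.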

[2] = test system: T-24; assay: Induction of apoptosis in human T24 cells assessed as DNA fragmentation after 48 hrs by ELISA relative to control; type: functional
Method in brief: (§2)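 DNA fragmentation was measured with the Cell Death Detection ELISA Plus kit after treatment of cultured tumour cells. The signal is expressed relative to untreated control cultures, which are set to 1.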

[3] = test system: HT-29; assay: Induction of apoptosis in human HT-29 cells assessed as DNA fragmentation after 48 hrs by ELISA relative to control; type: functional; method in brief: as §2
[4] = test system: HT-29; assay: Cytotoxicity against human HT-29 cells after 72 hrs by neutral red dye assay; type: functional, cell-based; conditions: HT-29, 72 h
Method in brief: (§3)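 Human tumour cells were grown as monolayers with 10% FBS and penicillin/streptomycin at 37 °C in 5% CO2 (HT-29 and T-24 in McCoy's, MDA-MB-231 in Leibovitz). They were exposed to compound in DMSO (≤0.5% v/v final) at screening concentrations of 20 and 100 μM for 72 h and read by neutral red uptake. Survival is relative to cells given DMSO only, in triplicate.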

[5] = test system: T-24; assay: Cytotoxicity against human T24 cells assessed as cell survival at 100 uM after 72 hrs by neutral red dye assay; type: functional; conditions: T-24, 72 h, read-out: Survival
Method in brief: (§4)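 HT-29 and T-24 cells were grown in McCoy's medium and MDA-MB-231 in Leibovitz, each with 10% FBS plus penicillin/streptomycin, as monolayers at 37 °C in 5% CO2. Compounds in DMSO (≤0.5% v/v final) were applied for 72 h. Survival was read by neutral red uptake against 0.5% DMSO-treated cells, as the mean of triplicates.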

[6] = test system: HT-29; assay: Cytotoxicity against human HT-29 cells assessed as cell survival at 100 uM after 72 hrs by neutral red dye assay; type: functional; conditions: HT-29, 72 h, read-out: Survival; method in brief: as §4
[7] = test system: T-24; assay: Cytotoxicity against human T24 cells after 72 hrs by neutral red dye assay; type: functional, cell-based; conditions: T-24, 72 h; method in brief: as §3
[8] = Cytotoxicity against human CRL8799 cells assessed as cell survival at 20 to 100 uM after 72 hrs by neutral red dye assay; type: cell-based; conditions: read-out: Survival; method in brief: as §1
[9] = test system: HT-29; assay: Induction of apoptosis in human HT-29 cells assessed as caspase3 activation at IC50 after 48 hrs by FACS analysis relative to control; type: functional
Method in brief: (§5)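 Active caspase-3 was detected by flow cytometry with a FITC anti-active-caspase-3 antibody kit, with readings at 14, 24 and 48 h. Treated cells were compared with untreated control cells. Results are scored as (+) for an increase of about 50% and (++) for a larger rise.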

[10] = test system: MDA-MB-231; assay: Induction of apoptosis in human MDA-MB-231 cells assessed as DNA fragmentation after 24 hrs by ELISA relative to control; type: functional; method in brief: as §2
[11] = test system: MDA-MB-231; assay: Cytotoxicity against human MDA-MB-231 cells assessed as cell survival at 100 uM after 72 hrs by neutral red dye assay; type: functional; conditions: MDA-MB-231, 72 h, read-out: Survival; method in brief: as §4
[12] = test system: MDA-MB-231; assay: Cytotoxicity against human MDA-MB-231 cells after 72 hrs by neutral red dye assay; type: functional, cell-based; conditions: MDA-MB-231, 72 h; method in brief: as §3
[13] = test system: T-24; assay: Induction of apoptosis in human T24 cells assessed as caspase3 activation at IC50 after 48 hrs by FACS analysis relative to control; type: functional; method in brief: as §5

Structure (SMILES)	viability at 72 h, up to 100 µM [1]	fold change (FC) [2]	fold change (FC) [3]	pIC50 [4]	viability at 100 µM [5]	viability at 100 µM [6]	pIC50 [7]	viability at 72 h, up to 100 µM [8]	Activity [9]	Activity [10]	viability at 100 µM [11]	pIC50 [12]	fold change (FC) [10]	Activity [13]	Activity [2]	Activity [3]
c1ccc(CCCCNc2nc(NCCCCc3ccccc3)c3cccnc3n2)cc1	82%	4.6	1.4	5.30	< 45%	< 45%	5.85	86%	50%	inactive	< 45%	5.96				
COc1ccc(CNc2nc(NCc3ccc(OC)cc3)c3cccnc3n2)cc1	100%	2.3	2.7		< 45%	< 45%		85%	50%		< 45%	5.54	1.5			
CCCCCNc1nc(NCCCCC)c2ccccc2n1	5%	1.8	1.7	5.45	< 45%	< 45%	5.28	4%			< 45%	5.50	2.5	50%		
c1ccc(CCCNc2nc(NCCCc3ccccc3)c3ccccc3n2)cc1	2%			5.66	< 45%	< 45%	5.46	87%	75%	inactive	< 45%	5.38		75%	inactive	inactive
c1ccc(CNc2nc(NCc3ccccc3)c3cccnc3n2)cc1	90%	4.6	2.5	4.96	< 45%	< 45%	4.87	85%		inactive	< 45%	4.99		50%		
Cc1ccc(CCNc2nc(NCCc3ccc(C)cc3)c3ccccc3n2)cc1	0%			5.79	< 45%	< 45%	5.66	0%	50%		< 45%	5.33	2.4		inactive	inactive
c1ccc(CCCCNc2nc(NCCCCc3ccccc3)c3ccccc3n2)cc1	11%		2	5.42	< 45%	< 45%	4.92	6%		inactive	< 45%	5.91		75%	inactive	
CCCCCNc1nc(SCC)nc2ncccc12	100%	3.6	5	5.29	< 45%	< 45%	5.37	88%	50%		< 45%	5.89	6.6	75%		
c1ccc(CCNc2nc(NCCc3ccccc3)c3ccccc3n2)cc1	100%			5.64	< 45%	< 45%	5.54	92%		inactive	< 45%	5.66		50%	inactive	inactive
CCCCCNc1nc(SC(C)C)nc2ncccc12	66%	1.7	4.2	4.60	< 45%	< 45%	5.10	100%	75%		< 45%	5.25	2.2	50%		
c1ccc(CNc2nc(NCc3ccccc3)c3ccccc3n2)cc1	100%		3.6	5.33	< 45%	< 45%	5.22	89%		inactive	< 45%	5.75		75%	inactive	
Brc1ccc(CCNc2nc(NCCc3ccc(Br)cc3)c3ccccc3n2)cc1	1%			5.46	< 45%	< 45%	5.48	11%	50%	inactive	< 45%	4.98		50%	inactive	inactive
CCCCCNc1nc(SCCCC)nc2ncccc12	76%		1.9	4.90	< 45%	< 45%	5.05	84%			< 45%	5.20	1.7	50%	inactive	
CCCCCCCNc1nc(SCC)nc2ncccc12	100%		2.4	4.70	< 45%	< 45%	5.28	93%			< 45%	5.59	2.7	75%	inactive	
c1ccc(CCCNc2nc(NCCCc3ccccc3)c3cccnc3n2)cc1	0%	3.1	6	5.77	< 45%	< 45%	4.88	0%	50%		< 45%	5.24	1.6			
COc1ccc(CNc2nc(NCc3ccc(OC)cc3)c3ccccc3n2)cc1	100%	5	8.5	5.54	< 45%	< 45%	5.41	0%	50%	inactive	< 45%	5.41				
CCCCCCNc1nc(SCCCC)nc2ncccc12	99%	4.3	6.4	5.55	< 45%	< 45%	5.35	95%	75%		< 45%	5.92	9.3	75%		
c1ccc(CCCNc2ccnc(NCCCc3ccccc3)n2)cc1	1%	1.7		4.91	< 45%	< 45%	5.06	10%	50%		< 45%	6.44	3.2			inactive
c1ccc(CCNc2nc(NCCc3ccccc3)c3cccnc3n2)cc1	0%	1.2	9.2	5.60	< 45%	< 45%	5.09	0%	50%	inactive	< 45%	5.92		75%		
